Screening data as filed in PubChem.
Shown are actives, neighbours in structure and some others; about 1.8% of the full set was active somewhere.
STAT3 act-1 = IL-6 driven STAT3 reporter potentiators, primary screen, U3A cells, luciferase, luminescence, MLSCN library. IL-6 STAT3-luciferase reporter; 100% = signal with IL-6 EC80 alone. activation (% of control), % at 5.6 µM. hit rate 0.91% among 190,000;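 active = activation above the screen-wide mean of compound activation plus 3 SD, cut at about 130% in these data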;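 also: 0% = background luminescence of wells with medium and substrate only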
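Material: STAT3-luciferase reporter U3A cells. Controls: IL-6-treated wells, 100% activation. Read-out: % activation versus median of IL-6-stimulated wells. Probe or stimulus: IL-6 stimulus at 33 ng/mL final. Timing: compound 1 h, then IL-6 6 h at 37 °C. Signal: reporter luminescence signal.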
PERK inh = block of dimerizer-induced PERK translation repression, primary screen, PERK inhibitor project, CHO PERK-DD cells, SEAP luminescence, HTS | CHO PERK-DD fusion, SEAP luminescence translation reporter | Eukaryotic translation initiation factor 2-alpha kinase 3 (Homo sapiens), Q9NZJ5 | hit rate 0.17% among 220,000 | inhibition, % at 5.6 µM;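 active = inhibition above the mean inhibition of all tested compounds plus 3 SD, set separately per screening campaign, cut at about 2.9% in these data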;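 also: PERK kinase domain activated by AP20187 dimerizer at 100 nM; 0% = DMSO with dimerizer and 100% = rapamycin at 8.4 µM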
STAT1 inh = STAT1 signaling inhibitors, primary screen, cell-based, HTS, luciferase reporter; NIH 3T3 STAT1-luciferase reporter, IFN-gamma, luminescence; inhibition, % at 5.5 µM; hit rate 0.35% among 200,000; AID 920, 2007;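 active = inhibition above a set limit, the mean inhibition across all tested compounds plus 3 SD, cut at about 34% in these data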;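 also: 0% = IFN-gamma with DMSO and 100% = IFN-gamma with 300 µM nifuroxazide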
STAT3 blocker = IL-6 driven STAT3 reporter inhibitors, primary screen, U3A cells, luciferase, luminescence, MLSCN library | AID 862, 2007 | IL-6 STAT3-luciferase reporter; host cell line lacks STAT1 | hit rate 0.89% among 190,000 | inhibition, % at 5.5 µM;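 active = inhibition above the mean inhibition across all screened compounds plus 3 SD, cut at about 44% in these data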;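 also: 0% = DMSO only wells and 100% = 100 µM nifuroxazide control wells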
STAT3 act-2 = STAT3 reporter potentiators, retest of hits, confirmation, U3A cells, luciferase, luminescence | shares compounds with STAT3 act-1 | IL-6 potentiation; U3A cells lack STAT1; 100 means same as IL-6 alone | potentiation (% of control), % at 5.7 µM | hit rate 64% among 1,200 | AID 1267, 2008;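 active = percent activation of the STAT3 luciferase reporter above a set limit taken from the earlier primary screen, cut at about 130% in these data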;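 also: 0% = background signal of medium plus substrate and 100% = median of IL-6 with DMSO wells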
NFkB act 2 = NF-kB reporter activators in human cells, counter-screen for STAT3 activator project. shares compounds with STAT3 act-1. NF-kappaB reporter activation. activation (% of control), % at 5.7 µM. hit rate 11% among 1,200. AID 1309, 2008; in the data active = activation above about 120%;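 also: reporter induced by TNF-alpha stimulation; 100% = median of stimulated DMSO wells and 0% = no signal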
STAT1 act = STAT1 reporter activators, IFN-gamma induced, counter-screen for STAT3 activator project, cell-based, NIH 3T3, luciferase luminescence. shares compounds with STAT3 act-1. NIH 3T3 STAT1-luciferase reporter. activation (% of control), % at 5.7 µM. hit rate 13% among 1,200. AID 1318, 2008;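 active = activation above the solvent-only control well mean plus 3 SD, set per screening run, cut at about 120% in these data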;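 also: 100% = IFN-gamma with DMSO median signal so 100% means no change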
An asterisk follows results filed as active; / = not tested or not shown.

SMILES	STAT3 act-1	PERK inh	STAT1 inh	STAT3 blocker	STAT3 act-2	NFkB act 2	STAT1 act
CCOC(=O)c1ccccc1NC(=O)Cn1c(-c2nonc2N)nc2ccccc21	136*	-1	2	-36	105	129*	111
CCCc1cc2c(=O)c(-c3nc4ccccc4s3)c(COCC(=O)O)oc2cc1O	151*	0	2	-58	146*	116	104
COC(=O)/C(=C/Nc1cccc2ccccc12)[N+](=O)[O-]	173*	0	11	-77	135*	108	99
O=C(O)c1[nH]c2ccccc2c1NS(=O)(=O)Cc1ccccc1	155*	0	-1	-57	165*	103	94
CC1=C(C#N)C(c2ccccc2O)C(C#N)=C(C)N1	143*	1	7	-47	151*	103	99
C/C(=N\Nc1ccc(Cl)cc1)c1ccccn1	139*	0	-21	-50	140*	123*	148*
COc1ccc(-c2ccc(-c3nnc(-c4cc(OC)ccc4OC)o3)cc2)cc1	138*	1	-1	-42	84	105	103
O=C(CSCCN1C(=O)c2ccccc2C1=O)Nc1ccc2ccccc2c1	105	1	8	-3	/	/	/
COC(=O)c1sccc1-n1cccc1C(=O)C(=O)Nc1ccc(F)cc1	126	0	5	-16	/	/	/
O=C(O)CCCC(=O)Nc1ccc(OCc2nc3ccccc3s2)cc1	136*	0	-17	-36	126	104	119
O=C1NC(=O)C(Nc2cccc3ccccc23)S1 (stereo not given)	141*	0	6	-46	129	103	94
O=C1C2C3C=CC(C3)C2C(=O)N1CNc1ccccn1 (stereo not given)	140*	1	-1	-46	101	111	103
CC(=O)Nc1nc(C)c(CCCOc2ccc([N+](=O)[O-])cc2)c(=O)[nH]1	/	0	/	/	/	/	/
Cc1c(C(=O)Nc2nc3ccccc3[nH]2)oc2c(Cl)cccc12	143*	-1	-6	-46	178*	121*	122*
CC(=O)n1cc(Nc2ccc([N+](=O)[O-])cc2)c2ccccc21	141*	0	0	-51	137*	95	100
COc1ncccc1-c1nnn(-c2ccccc2)n1	/	2	-51	/	/	/	/
O=C(/C=C/Nc1ccccc1O)c1ccco1	/	0	/	/	/	/	/
N#CC(C#N)=C1C=CC=CN1/C(=C\c1ccccc1)C(=O)c1cccs1	109	0	-3	-11	/	/	/
Cc1cc(NC(=O)C2CC(=O)N(c3ccccc3)C2)no1 (stereo not given)	93	2	-7	6	/	/	/
CCCCS(=O)(=O)Nc1ccc2cn[nH]c2c1	143*	1	-2	-47	139*	101	99
CCC1CCCCN1C(=O)CCc1nnc(C2CCCCC2)o1 (stereo not given)	108	-1	-28	-2	/	/	/
Cc1cc(=O)oc2cc(OCC(=O)N3CCCC(C)C3)ccc12 (stereo not given)	100	-1	2	7	/	/	/
O=C(C1=C(O)C(=O)N(Cc2cccnc2)C1c1ccccn1)c1cccs1 (stereo not given)	101	0	0	4	/	/	/
CCOC(=O)c1c(C)oc2c1c1c(c3ccccc32)OCN(Cc2ccccn2)C1	150*	0	-7	-63	126	99	93
Cc1oc(/N=C/c2ccc(O)cc2O)c(C#N)c1C	107	0	8	0	/	/	/
SMILES	STAT3 act-1	PERK inh	STAT1 inh	STAT3 blocker	STAT3 act-2	NFkB act 2	STAT1 act
C=CCC(C=C)[N+]1(CC(=O)OC)CCCCC1 (stereo not given)	103	0	-7	6	/	/	/
CCN(C(=O)CSc1nc2nc(C)cc(C)n2n1)C1CCS(=O)(=O)C1 (stereo not given)	104	1	-8	1	/	/	/
Cc1ccc(-c2nc(NCCN3CCOCC3)c3ccccc3n2)cc1	181*	-1	2	-81	169*	105	98
CC1=NC(=O)C(N=Nc2ccccc2)N1c1ccccc1 (stereo not given)	163*	0	-30	-71	162*	125*	160*
CC(NC(=O)CCl)c1ccc(Cl)c(Cl)c1 (stereo not given)	85	1	1	17	/	/	/
CCC(C(=O)Nc1ccccc1OC)n1c(C(=O)OC)cc2ccsc21 (stereo not given)	142*	-2	14	-45	148*	104	87
CCN(CC)S(=O)(=O)c1ccc(-c2nnc3sc4cccc(C)c4n23)cc1	148*	0	4	-54	160*	110	107
FC(F)Oc1ccc(-c2c[n+]3c(n2-c2ccccc2)CCCCC3)cc1	/	0	/	/	/	/	/
CCC(C)C(=O)Nc1ccc(OC)cc1[N+](=O)[O-] (stereo not given)	99	0	0	1	/	/	/
COc1cc(/C=N\NC(=O)c2ccc(Cn3cc(Br)c([N+](=O)[O-])n3)o2)cc(OC)c1O	110	1	-4	-14	/	/	/
O=C(NNc1ccccc1F)C1CCC1	/	0	/	/	/	/	/
CCOc1cc(C=O)cc(Br)c1OCC(N)=O	99	0	0	6	/	/	/
CC(C)(C)OC(=O)N/N=C/c1c[nH]c2ccccc12	139*	0	-19	-50	126	119	120
CCN(CC)S(=O)(=O)c1cccc(-c2nnc(SCc3nc4ccccc4s3)o2)c1	139*	-1	-13	-46	122	111	115
COc1cc2c(cc1OC)CN(CC(=O)Nc1ccccc1C#N)CC2	159*	-1	4	-64	138*	104	94
Cc1ccc(NCC(=O)N/N=C/c2cc3ccccc3nc2Cl)cc1	178*	0	9	-90	171*	113	107
Cc1ccccc1-c1cc2c(nn1)-c1ccccc1C2=O	145*	0	13	-53	141*	101	96
O=C(Nc1cccc(S(=O)(=O)N2CCCCC2)c1)Nc1ccc(Cl)cc1Cl	100	0	5	4	/	/	/
O=C(Nc1ccccc1)Nc1nnc(-c2ccccc2)o1	92	0	-8	12	/	/	/
CC1CCOC2(O1)C(=O)N(CN1CCN(c3ccccc3F)CC1)c1ccccc12 (stereo not given)	148*	1	5	-54	119	99	82
Oc1ccccc1/C=N/Nc1cccc2cccnc12	162*	1	11	-67	164*	98	93
COc1ccc(C)cc1N(C(=O)COc1ccccc1)c1nc2ccccc2s1	137*	1	10	-43	145*	101	101
Cc1cc(/C=N/n2cnnc2)c(O)c([N+](=O)[O-])c1	139*	0	0	-43	149*	99	95
Cc1cc(NC(=O)CN2CC(C)OC(C)C2)n(-c2nc3ccccc3s2)n1 (stereo not given)	150*	0	-2	-59	133*	102	102
